# Yeast life ext: extends the lifespan of yeast. inhibition of the nicotinamide effect, % at 10 µM. AID 775. actives 0.68% (n = 130,000). S. cerevisiae growth with nicotinamide, OD615; deaD strain in restrictive glucose medium;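 active means inhibition above a set limit, placed 3 SD over the median of all compounds, cut at about 26% in these data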;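 further: 0% = nicotinamide-treated wells and 100% = cells grown without nicotinamide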
#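 assay system = DeaD-strain S. cerevisiae | measured by = absorbance at 615 nm | probe or stimulus = nicotinamide 1.5 mM | buffer or medium = CSMM-D glucose medium, restrictive | times = 48 h at 30 °C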
# RAM inhibit: blocks the yeast RAM network; S. cerevisiae dse1pr::URA3 reporter, 5-FOA growth OD615, 2 d; analog-sensitive cbk1-as2 kinase mutant strain; inhibition, % at 50 µM; actives 1.8% (n = 190,000);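 active means inhibition above a set limit, 3 SD over mean compound inhibition, cut at about 8.4% in these data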;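 further: 0% = DMSO-only wells with no growth and 100% = 10 µM 1-NA-PP1 full growth; inhibition rescues growth on 5-FOA so higher OD means more RAM inhibition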
# Phagocyt inh: macrophage phagocytosis inhibition. J774A.1 macrophage IgG-bead phagocytosis, imaging. inhibition, % at 5 µM. actives 0.07% (n = 110,000);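 active means inhibition above the mean of the plate negative controls plus 5 SD, cut at about 13% in these data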;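 further: phagocytic index as fraction of beads internalized from green versus red external bead signal; plate controls were DMSO negative control for no effect and cytochalasin-D positive control for full effect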
# Yeast growth inh: reduces growth of yeast BB579 in restrictive medium; S. cerevisiae BB579 growth, OD615, 48 h; inhibition, % at 10 µM; actives 0.51% (n = 140,000); AID 804;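 active means inhibition above a set limit, 3 SD over the mean compound inhibition, cut at about 44% in these data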
#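 Assay system: S. cerevisiae DeaD strain BB579 yeast. Medium: CSMM-D restrictive synthetic medium containing dextrose (glucose). Times: 4 h cell preincubation, 48 h compound exposure, 30 °C humidified. Signal: OD615 turbidity measurement. Benchmarks: positive control amphotericin B 10 µg/mL.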
# Starred values were filed as active, the others as inactive; / = not tested or not shown; + = active, no number; [ ] = dose if it differs, or a comment. Hits are enriched below; roughly 2.7% of the tested compounds scored in any of these assays.
SMILES,Yeast life ext,RAM inhibit,Phagocyt inh,Yeast growth inh
CCOC(=O)C(=NC(C)CC)NNc1ccc(Br)cc1 (configuration not stated),-7,0,1,93*
CC(C)CSC1=NSC2=NC(=O)/C(=C\c3ccccc3)C(=N)N12,/,6,/,/
CCOC(=O)c1cnn(-c2nc(-c3ccc(F)cc3)cs2)c1C(F)(F)F,-7,9.2*,/,-10
CCCCCCCC#Cc1ccccc1/C=N/S(=O)c1ccc(C)cc1 (configuration not stated),36*,-1,/,-38
C=CC(C)N1C(=O)S/C(=C\c2ccc(N3CCOCC3)cc2C)C1=O (configuration not stated),1,6,/,-23
CCc1ccc(/C=N/NC(=S)NCCc2ccccc2)cc1,14,8.5*,-1,-29
CC(C)(C)C(=O)Cn1ncc(Br)c(Br)c1=O,/,2,/,/
CCOc1ccc(N=Cc2c(O)c3ccccc3oc2=O)cc1,88*,2,/,-39
COc1ccc(/C=C/C(=O)c2ccccc2)cc1COc1ccccc1F,2,10*,/,-35
Cc1ccc(C(=O)Nc2nc(C)c(C(=O)Nc3ccc4c(c3)CCC4)s2)cc1,-2,6,2,-7
CCCC(NS(=O)(=O)c1ccc(C)cc1)C(=O)O (configuration not stated),-5,1,0,-41
O=S(=O)(c1ccccc1)c1cccc(S(=O)(=O)N2CCCCC2)c1,-9,0,1,-65
CCCC(=O)C1C(=O)CC(C)(C)C(c2cc(C)no2)C1=O (configuration not stated),56*,0,2,-48
COc1ccc(-c2nc(N)ncc2-c2csc(C)n2)c(O)c1OC,/,-1,/,/
O=C(N/N=C/c1sc2ccccc2c1O)c1cccc2ccccc12,-4,3,/,91*
O=C(CCC(=O)OCC(=O)c1ccc(Cl)cc1Cl)Nc1cccc2cccnc12,-19,4,-1,-54
CCCn1nc(-c2ccccc2)c2nc3ccccc3nc21,-10,9.6*,-1,7
O=C(N/C(=C/c1cn(-c2ccccc2)nc1-c1ccccc1)C(=O)N1CCOCC1)c1ccc(Cl)cc1Cl,6,8.9*,0,-63
O=[N+]([O-])c1cccc(-c2nc(NCc3ccccc3)c3ccccc3n2)c1,3,8.7*,0,-23
CN(c1ccccc1)c1ccc(/C=C(\CCC(=O)O)c2nc3ccccc3s2)cc1[N+](=O)[O-],-5,6,-6,-11
O=C(C1=C(O)/C(=C/c2ccc(O)cc2)CCC1)C(F)(F)F,/,-2,/,100*
COc1ccc(NC(=O)CSc2nnc(-c3ccccc3)n2Cc2ccco2)c(OC)c1,-9,0,1,-62
Cc1noc(C)c1CS(=O)(=O)c1ccc(Br)cc1,56*,1,/,1
COc1cc(/C=C/C(=O)OCC(=O)N2CCc3ccccc3C2)ccc1O,-1,5,66*[artifact],-22
Cc1cc(N2C(=O)CC(Cc3ccc(Cl)cc3)C2=O)no1 (configuration not stated),-3,2,/,-29
SMILES,Yeast life ext,RAM inhibit,Phagocyt inh,Yeast growth inh
CCN(CC)c1ccc(/C=C2\C(=O)c3ccc(C(=O)O)cc3C2=O)cc1,3,10*,2,-62
Cc1ccc2nc(-c3ccc(Br)o3)oc(=O)c2c1,-8,0,-3,-14
O=[N+]([O-])c1cc(S(=O)(=O)C(F)(F)F)ccc1Sc1nc2ccccc2[nH]1,39*,6,-1,-54
Cc1cc(C)nc(SCc2cc(=O)c(OC(=O)c3ccc(Br)o3)co2)n1,49*,-1,-7,-42
N=C1/C(=C\c2ccc(SCc3ccccc3)o2)C(=O)N=C2SC=NN12,/,4,/,/
CN(CC(=O)Nc1ccc(Cl)c(Cl)c1)Cc1nnc(-c2ccc(F)cc2)o1,/,-1,/,/
Cc1ccc2c(c1)N(CC(=O)NCCc1c[nH]c3ccccc13)C(=O)CO2,-8,1,-3,-74
COc1ccc(C(CNC(=O)c2cncc(Br)c2)N(C)C)cc1 (configuration not stated),/,0,/,/
CC1(C)CC(=O)C(C(C2=C(O)CC(C)(C)CC2=O)c2ccc(Br)s2)C(=O)C1 (configuration not stated),30*,-1,-9,-8
Cc1nn2c3ccccc3nc2c2ccccc12,-12,1,-1,79*
CC(/C=C/c1ccc(N(C)C)cc1)=N\N=C(/N)SC1CC(=O)N(c2ccc(C(=O)O)cc2)C1=O (configuration not stated),3,9.8*,-3,-14
Cc1ccc(CN2CCN(/N=C/c3ccc(C)s3)CC2)c(C)c1,7,2,-6,-19
CCOC(=O)c1cnn(-c2nc(-c3ccccc3F)cs2)c1C(F)(F)F,-27,0,/,-12
Cc1c(C(=O)Nc2ccccc2C(=O)N2CCOCC2)cccc1[N+](=O)[O-],1,1,-2,-30
COc1ccccc1C(CC(=O)c1ccccc1)CC(=O)c1ccccc1,/,11*,/,/
CN1C(=O)C(O)(c2nnc(-c3ccccc3)o2)c2ccccc21 (configuration not stated),/,1,/,/
Cc1ccc(C(=O)COC(=O)c2cc(=O)[nH]c3ccccc23)cc1C,/,4,/,/
CCc1cccc(CC)c1NC(=O)COC(=O)CC1c2ccccc2CCN1S(=O)(=O)c1ccc(F)cc1 (configuration not stated),1,8,3,-1
CC1(C)CC(=O)C2=C(C1)OC1=C(C(=O)CC(C)(C)C1)C2c1ccc(O)c([N+](=O)[O-])c1,/,4,/,/
CC(C)C1C(c2ccccc2)N(C)C(c2ccccc2)CC1(O)c1ccccc1 (configuration not stated),46*,0,-1,-69
O=c1c(-c2nnc(SCc3ccc(Cl)c(Cl)c3)o2)cccn1Cc1ccccc1,13,11*,/,-69
O=C(COC(=O)Cc1c(Cl)cccc1Cl)Nc1ccc(OC(F)(F)F)cc1,4,4,-14,-24
C#CCNC(=O)C1=C[C@H](c2csc3ccccc23)C[C@H](OCc2ccc(CO)cc2)O1,/,8.5*,/,/
C=CCc1ccccc1OCCSc1nc2ccc([N+](=O)[O-])cc2s1,4,11*,-7,-14
CCc1nc(SCC(=O)c2ccc3c(c2)OCCO3)c2ccccc2n1,147*,2,0,-69
SMILES,Yeast life ext,RAM inhibit,Phagocyt inh,Yeast growth inh
COc1cc2c(cc1NC(=O)C(c1ccccc1)c1ccccc1)CCCC2,-8,3,0,-32
O=C(c1ccc(S(=O)(=O)N2CCc3ccccc3C2)cc1)N1CCCCC1,/,3,/,/
CNc1ccc(/C=C(\CCC(=O)O)c2nc3ccccc3s2)cc1[N+](=O)[O-],-1,11*,-4,-41
COc1ccc(CNC(=O)CCSCc2cccc(Cl)c2)c(OC)c1,-2,2,1,-7
COc1ccc(OC)c(-c2nc3cc4ccccc4cc3nc2-c2ccccc2)c1,4,4,-5,-51
CCc1ccc(N/C(SCc2ccccc2C)=C(/C#N)C(=O)NCc2ccco2)cc1,-20,11*,/,-39
CCN1CCN(c2cc(-c3ccccc3)nc3cc(-c4cccc(F)c4)nn23)CC1,/,-1,/,-66
CCC(=O)Nc1ccccc1Sc1ncnc2scc(-c3ccccc3)c12,62*,3,-4,-33

# Bioassay records as filed in PubChem.
